Data from publication PMC2934894 (Biochemical pharmacology, 2010).
Read-outs that look alike come from different tables or passages of the source.

What was measured:
[1] = tested on: ERα + ERβ; assay: HEK293 ERE-luciferase reporter assay, ERα + ERβ; format: cell-based
Method in brief: (§1)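 HEK293 cells were batch-transfected per well with 2.5 ng of each ER (ERα alone or ERα + ERβ) plus 50 ng tk-ERE-luc. After 48 h expression, cells were exposed to ligands for 24 h and lysed. Firefly luciferase luminescence was measured and normalized to β-galactosidase luminescence in the same well.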

[2] = target: T1, ERα (Homo sapiens, UniProt P03372); assay: Fluorescence Polarization Competition Binding Assay, ERα; conditions: read-out: Ki for binding to ERα; correlated from IC50, FP competition
Method in brief: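 Competitive fluorescence polarization used purified ERα from a commercial kit. Compound was tenfold serially diluted in screening buffer (down to 10 pM final), DMSO below 1%. It was mixed with ERα (15 nM final) and Fluormone tracer (1 nM final). Incubation was 2 h in the dark at room temperature, then polarization was read in glass tubes.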

[3] = target: ERα/β heterodimer (Homo sapiens, UniProt P03372+Q92731); assay: BRET assay, ERα/β heterodimerization in transfected HEK293 cells; format: cell-based; conditions: 1 hour
Method in brief: (§2)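 HEK293 cells batch-transfected in phenol red free DMEM + 5% SFS with fusion pairs: ERα-RLuc + ERα-YFP (α/α), RLuc-ERβ + YFP-ERβ (β/β) or ERα-RLuc + YFP-ERβ (α/β). RLuc-only cells were included for the correction factor. After 24 h, cells were trypsinized and replated at 10,000/well in PBS. Compound was applied for 1 h, then coelenterazine h was added. Emission was read at 470/530 nm; BRET ratio; triplicates; E2 positive, DMSO negative control.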

[4] = tested on: HC11 cells; assay: MTT assay for cellular metabolic activity, HC11; format: cell-based, mouse; conditions: inhibition retained in the presence of ICI 182,780
[5] = target: ERβ/β homodimer (Homo sapiens, UniProt Q92731); assay: BRET assay, ERβ/β homodimerization in transfected HEK293 cells; format: cell-based; conditions: 100 μM purified compound
Method in brief: as §2

[6] = target: T2, ERα/α homodimer (Homo sapiens, UniProt P03372); assay: BRET assay, ERα/α homodimerization in transfected HEK293 cells; format: cell-based; conditions: 100 μM purified compound
T2 sequence (P03372 1-595) 1: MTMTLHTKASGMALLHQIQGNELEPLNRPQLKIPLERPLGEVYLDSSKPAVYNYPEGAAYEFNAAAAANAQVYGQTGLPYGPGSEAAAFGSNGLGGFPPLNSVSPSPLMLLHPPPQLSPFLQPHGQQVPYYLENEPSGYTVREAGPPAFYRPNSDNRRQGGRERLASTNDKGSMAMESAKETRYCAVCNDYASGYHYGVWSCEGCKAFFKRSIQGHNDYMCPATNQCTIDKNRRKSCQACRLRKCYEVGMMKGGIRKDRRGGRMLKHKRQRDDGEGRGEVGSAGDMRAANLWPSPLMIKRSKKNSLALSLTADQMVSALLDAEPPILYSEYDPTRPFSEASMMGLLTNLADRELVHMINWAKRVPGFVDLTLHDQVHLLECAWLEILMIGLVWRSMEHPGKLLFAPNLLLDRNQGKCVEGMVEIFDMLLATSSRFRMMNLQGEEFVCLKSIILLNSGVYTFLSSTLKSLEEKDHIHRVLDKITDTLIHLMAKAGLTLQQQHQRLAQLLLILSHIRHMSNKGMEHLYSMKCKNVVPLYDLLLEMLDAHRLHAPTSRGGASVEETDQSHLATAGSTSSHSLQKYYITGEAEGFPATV
T2 sequence (P03372 1-595) 2: T2 sequence (P03372 1-595) 1
Method in brief: as §2

[7] = target: T1, ERα; assay: HEK293 ERE-luciferase reporter assay, ERα alone; format: cell-based; conditions: HEK293, 24 hours with ligand, 10 μM and 100 μM
Method in brief: as §1

[8] = tested on: HC11 cells; conditions: HC11, 10 μM synthetic compound, vs DMSO, p= 0.06
[9] = target: T3, ERβ (Homo sapiens, UniProt Q92731); assay: Fluorescence Polarization Competition Binding Assay, ERβ
[10] = target: T3, ERβ; assay: HEK293 ERE-luciferase reporter assay, ERβ alone; format: cell-based; conditions: HEK293, 24 hours with ligand, 10 μM and 100 μM
[11] = tested on: PC3 cells; conditions: vs DMSO
[12] = tested on: PC3 cells; assay: MTT assay for cellular metabolic activity, PC3; format: cell-based, human; conditions: inhibition retained in the presence of ICI 182,780

T3 sequence (Q92731 whole entry): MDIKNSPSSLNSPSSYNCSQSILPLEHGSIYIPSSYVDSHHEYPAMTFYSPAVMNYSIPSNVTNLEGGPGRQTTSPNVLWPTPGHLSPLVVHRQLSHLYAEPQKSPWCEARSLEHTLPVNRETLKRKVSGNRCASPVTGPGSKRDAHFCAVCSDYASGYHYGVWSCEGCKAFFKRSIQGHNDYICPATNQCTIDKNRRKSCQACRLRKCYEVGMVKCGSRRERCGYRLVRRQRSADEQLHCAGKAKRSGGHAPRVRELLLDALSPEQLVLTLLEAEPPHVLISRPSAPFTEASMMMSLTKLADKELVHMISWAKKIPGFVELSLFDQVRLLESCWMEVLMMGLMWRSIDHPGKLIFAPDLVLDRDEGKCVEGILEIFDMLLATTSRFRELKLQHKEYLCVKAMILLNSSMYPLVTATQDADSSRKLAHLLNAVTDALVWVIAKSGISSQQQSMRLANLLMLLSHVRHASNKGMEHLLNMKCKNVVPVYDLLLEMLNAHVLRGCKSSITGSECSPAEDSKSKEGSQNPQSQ
ERα/β heterodimer, sequence (Q92731 whole entry, one chain of several, the tested form may be a part): as the sequence (Q92731 whole entry) above
ERβ/β homodimer, sequence (Q92731 whole entry): as above
ERβ/β homodimer, sequence (Q92731 whole entry): as above

Row | Compound | effect on actinopolymorphol A-dependent reporter activity ([1]; in the presence of ERα + ERβ, HEK293 ERE-luciferase) | Ki [2] [µM] | induction for ERα/β heterodimers (BRET ratio) ([3]; 10 μM purified compound) [fold] | increase in ERα/β heterodimerization (BRET ratio) ([3]; 100 μM purified compound) [fold] | cell proliferation (MTT metabolic activity) [4] | induction of ERβ/β homodimer (BRET ratio) [5] | induction of ERα/α homodimer (BRET ratio) [6] | transcriptional activity of ERα alone (ERE-luciferase) [7] | cell number [8] | binding affinity for ERβ over ERα ([9]; FP competition binding, ERβ vs ERα) [fold] | Ki ([9]; read-out: Ki for binding to ERβ, correlated from IC50, FP competition) [µM] | transcriptional activity of ERα + ERβ (ERE-luciferase) ([1]; HEK293, 24 hours with ligand, 10 μM and 100 μM) | transcriptional activity of ERβ alone (ERE-luciferase) [10] | cell number ([11]; PC3, 10 μM synthetic compound, p= 0.03) | cell number ([11]; PC3, 100 μM synthetic compound, p=0.002) | cell proliferation (MTT metabolic activity) [12]
1 | C[C@]12CC[C@@H]3c4ccc(O)cc4C[C@@H](CCCCCCCCC[S+]([O-])CCCC(F)(F)C(F)(F)F)[C@H]3[C@@H]1CC[C@@H]2O (stereo partly shown) [ICI 182,780, reference compound] | completely abrogated |  |  |  |  |  |  |  |  |  |  |  |  |  |  | 
2 | actinopolymorphol A |  | 6.2 | 3 | 5 | inhibited | less than 1.5 fold | less than 1.5 fold | not able to activate | statistically non-significant decrease | ~2 | 4.3 | found to activate | found to activate | statistically significant decreases | statistically significant decreases | inhibited
